Source: PubChem (several laboratories)
T cell modulator: T cell immune modulators affecting CD8 T cell-vesicle binding. 2C CD8+ T cell-vesicle binding, flow cytometry; stronger effect = lower value. response (vesicle binding), % at 7 µM. hit rate 0.068% among 330,000;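 active means response, share of CD8 T cells binding vesicles, and their 90th percentile fluorescence all below set limits, cut at about 80% in these data, passing the limit was not always enough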;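 further: values below 100% mean blocked vesicle binding to the CD8+ T cells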
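incubation = binding step 1.5 h, 37 °C, antibody labelling 20 min, ice | test system = 2C mouse CD8+ T cells | read-out basis = percent CD8+ FL2 mean versus row control | controls = Peptide-free naked vesicles (low) and QL9 vesicles with 0.7% DMSO vehicle (high) | detection = flow cytometry of vesicle-bound cells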
Myeloid diff MLP: promotes myeloid progenitor differentiation; calls only at 10 µM; AID 624256; hit rate 1% among 360,000; ER-HoxA9 myeloid progenitors, lysozyme-GFP differentiation, flow cytometry;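 active means normalized GFP-positive differentiation at or above the plate's own cutoff, the solvent-only control mean plus 3 SD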;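 further: cells exposed to compound for four days before flow analysis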
CASP6 VEID inh: inhibitors of human caspase-6; P55212; purified caspase-6, Z-VEID-R110 cleavage fluorescence; inhibition, % at 12.5 µM; hit rate 0.53% among 350,000; AID 686996;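 active means mean inhibition across replicates at least about 35%, with every replicate also reaching that limit, limit read from the data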
Target sequence (P55212 24-179 limits assumed): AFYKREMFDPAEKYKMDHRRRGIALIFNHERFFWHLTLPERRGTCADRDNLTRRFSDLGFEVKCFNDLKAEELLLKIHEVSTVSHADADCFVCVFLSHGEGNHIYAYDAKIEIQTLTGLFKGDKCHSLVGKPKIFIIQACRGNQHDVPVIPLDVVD
Target sequence (P55212 194-293 limits assumed): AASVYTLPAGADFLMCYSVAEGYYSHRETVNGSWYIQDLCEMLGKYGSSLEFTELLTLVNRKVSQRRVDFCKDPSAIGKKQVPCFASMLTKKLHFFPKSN
Vif inh: blocks HIV Vif function; HEK293T cells, Vif self-association by quenched fluorescence, imaging, 24 h; inhibition, % at 7.49 µM; hit rate 0.35% among 340,000; AID 602346; in the data active means inhibition above about 50%, passing the limit was not always enough
Myeloid diff: promotes myeloid progenitor differentiation | shares compounds with Myeloid diff MLP | hit rate 2% among 2,300 | AID 651706 | calls only | ER-HoxA9 myeloid progenitors, GFP/Mac1 double-positive flow;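 active means share of green or green-and-red cells above 9 and 9% in run 1 or 4 and 3% in run 2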
GFP autofluor: compound fluorescence in myeloid differentiation counter-screen | fluorescence response, % (concentration not given with the values) | hit rate 7.4% among 2,300 | AID 651707 | shares compounds with Myeloid diff MLP | ER-HoxA9 myeloid progenitors, no estrogen, GFP autofluorescence flow cytometry; vehicle wells 0%, positive control 100%;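 active means over 5% cells positive for green fluorescent reporter, or over 2% positive for both it and APC stain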
Hits are given with their value. This is a sample that favours compounds with a hit; in the whole collection about 1.4% have one here.

Cc1ccc(C(=O)c2ccc([N+](=O)[O-])cc2)cc1 was read as T cell modulator inactive, Myeloid diff MLP inactive and Vif inh inactive.
Cn1c(-c2cccs2)[n+](C)c2ccccc21 was read as T cell modulator inactive, Myeloid diff MLP inactive, CASP6 VEID inh inactive, Vif inh inactive, Myeloid diff inactive and GFP autofluor inactive.
Cc1ccccc1NC(=O)c1ccc([N+](=O)[O-])o1 was read as T cell modulator inactive, Myeloid diff MLP inactive, CASP6 VEID inh inactive and Vif inh inactive.
`COc1ccc(OC)c(-n2c(O)cnc2Nc2nc(C)cc(C)n2)c1` gave T cell modulator inactive, Myeloid diff MLP inactive, Vif inh inactive, Myeloid diff inactive and GFP autofluor inactive.
`O=C(Nc1ccc2c(c1)OCCO2)c1ccc(Br)c(S(=O)(=O)N2CCOCC2)c1` gave Myeloid diff MLP inactive and Vif inh inactive.
Screening Oc1ccc(C[C@H]2CNCCN2CCc2cc(C(F)(F)F)cc(C(F)(F)F)c2)cc1 returned T cell modulator inactive, Myeloid diff MLP inactive, CASP6 VEID inh inactive and Vif inh inactive.
Screening COc1ccc(-c2nnc(NC(=O)c3ccc(S(=O)(=O)N4COCC4(C)C)cc3)o2)cc1 returned T cell modulator inactive, Myeloid diff MLP inactive, Vif inh inactive, Myeloid diff inactive and GFP autofluor 5.3.
CCCC#Cc1ccc([C@H]2[C@H](CO)N3CCCCN(CC4CC4)C[C@@H]23)cc1 was read as CASP6 VEID inh inactive.
Screening CCCCCC(=O)N1C[C@@H](O)[C@H](n2cc(COC(=O)c3ccccc3)nn2)C[C@@H]1c1ccc(OC)cc1 returned Myeloid diff MLP inactive, CASP6 VEID inh inactive, Vif inh inactive, Myeloid diff inactive and GFP autofluor inactive.
Screening Cc1ccc(-c2nc3sc(C(N)=O)c(N)c3c3c2CCCC3)cc1 returned T cell modulator inactive, Myeloid diff MLP inactive, CASP6 VEID inh inactive and Vif inh inactive.
`C[C@H]1CN([C@@H](C)CO)S(=O)(=O)c2ccc(-c3cncnc3)cc2O[C@@H]1CN(C)C(=O)CN(C)C` gave CASP6 VEID inh inactive.
Screening CC(=O)c1c(N2CCOCC2)nc(=S)n(-c2ccc([N+](=O)[O-])cc2)c1C returned T cell modulator inactive, Myeloid diff MLP inactive, Vif inh inactive, Myeloid diff inactive and GFP autofluor inactive.
O=C(NC[C@@H]1CC[C@@H]2[C@@H](CN2Cc2nccs2)O1)C1CCC1 was read as CASP6 VEID inh inactive.
`O=C(Nc1ccncc1)c1ccc(Cl)c(S(=O)(=O)N2CCc3ccccc32)c1` gave T cell modulator inactive, Myeloid diff MLP inactive, CASP6 VEID inh inactive, Vif inh inactive, Myeloid diff inactive and GFP autofluor inactive.
Screening C[C@H](CO)N1C[C@H](C)[C@H](CN(C)S(=O)(=O)c2ccc3c(c2)OCCCO3)OCc2cnnn2CCCC1=O returned Myeloid diff MLP inactive, CASP6 VEID inh inactive and Vif inh inactive.
For Cn1c(=O)oc2cc(S(=O)(=O)N3CCCC(C(=O)NCc4cccs4)C3)ccc21 (centres undefined) the results were T cell modulator inactive, Myeloid diff MLP inactive, CASP6 VEID inh inactive, Vif inh inactive, Myeloid diff inactive and GFP autofluor inactive.
For NC(=O)c1sc2cc(C(F)(F)F)cnc2c1-c1cccs1 the results were T cell modulator inactive, Myeloid diff MLP inactive and Vif inh inactive.
Screening NC(CCc1ccccc1)c1csc(Nc2ccc(C(=O)NCCO)cc2)n1 (centres undefined) returned Myeloid diff MLP inactive, CASP6 VEID inh inactive and Vif inh inactive.
For Cn1c(NCc2cccnc2)nc2cc(-c3cccc(C(=O)NCCO)c3)sc2c1=O the results were Myeloid diff MLP active, CASP6 VEID inh inactive, Myeloid diff inactive and GFP autofluor inactive.
For O=C(NC1CCCCC1)N[C@H]1CC[C@H](CC(=O)N2CCOCC2)O[C@H]1CO the results were CASP6 VEID inh inactive.
`COCC(=O)N1C[C@@H](C)[C@H](OC)CN(C)C(=O)c2cc(NC(=O)c3ccc(OC)cc3)ccc2OC[C@@H]1C` gave CASP6 VEID inh inactive.
For Cc1ccc2nc(/C(C#N)=C\c3ccc(N4CCOCC4)o3)[nH]c2c1 the results were T cell modulator inactive, Myeloid diff MLP active, Vif inh inactive, Myeloid diff inactive and GFP autofluor 29.
`Cc1ccc2nc(/C(C#N)=C/c3ccc(-c4ccccc4C(=O)O)o3)[nH]c2c1` gave T cell modulator inactive, Myeloid diff MLP inactive, CASP6 VEID inh inactive and Vif inh inactive.
Screening Cc1cc(C(=O)Nc2cccc3c2O[C@@H](CN(C)S(=O)(=O)c2ccccc2)[C@@H](C)CN([C@@H](C)CO)C3=O)n(C)n1 returned CASP6 VEID inh inactive.
O=C(NCC[C@@H]1CC[C@H](NC(=O)c2ccc3c(c2)OCO3)[C@H](CO)O1)Nc1ccc(Cl)cc1 was read as CASP6 VEID inh inactive.
Cc1ccc(/C=N/c2sc(Cc3ccccc3)c(C)c2C(N)=O)o1 was read as T cell modulator inactive, Myeloid diff MLP inactive, CASP6 VEID inh inactive, Vif inh inactive, Myeloid diff inactive and GFP autofluor inactive.
`CCOC(=O)c1c(C)[nH]c(C(=O)COC(=O)c2ccc(F)c(S(=O)(=O)N3CCOCC3)c2)c1C` gave T cell modulator inactive, Myeloid diff MLP active, Vif inh inactive, Myeloid diff inactive and GFP autofluor inactive.
Screening CC(C)(C)OC(=O)N[C@@H](Cc1ccccc1)C(=O)N1CCC(C(=O)O)CC1 returned T cell modulator inactive, Myeloid diff MLP inactive, Vif inh inactive, Myeloid diff inactive and GFP autofluor inactive.
For O=C1COc2ccc(C(=O)NCc3ccco3)cc2N1 the results were T cell modulator inactive, Myeloid diff MLP inactive, CASP6 VEID inh inactive, Vif inh inactive, Myeloid diff inactive and GFP autofluor inactive.
C/C=C/c1cnc2c(c1)C(=O)N([C@@H](C)CO)C[C@@H](C)[C@@H](CN(C)Cc1ccccc1)O2 was read as CASP6 VEID inh inactive.
Screening COc1cc2c(=O)n(Cc3ccccc3)c(=O)n(CC(=O)NCC3CCCO3)c2cc1OC (centres undefined) returned T cell modulator inactive, Myeloid diff MLP inactive and Vif inh inactive.
